Publication PMC4829539 (International Journal of Medical Sciences, 2016)
Where two headings read alike, the source gives them in different places.

Key:
[1] = n = 4, cited from earlier work
[2] = format: in vivo, Male Wistar rats; conditions: rats, i.v., LC-MS/MS
In short: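 Anaesthetised 10-week-old male Wistar rats (pentobarbital 50 mg/kg, 37°C) received test compound 5.0 mg/kg i.v. via jugular vein, in saline. DMN array applied to shaved abdomen (2.0 m/s, then 2.5 N for 1-3 min). 2 µL ISF drawn from pore at 15, 30, 45, 60, 75, 90, 120 min; femoral-vein plasma sampled. Positive-ESI LC-MS/MS quantification; mean ± SE, unpaired t-test.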

[3] = mice; cited from earlier work
[4] = from DMNs, rats; cited from earlier work
[5] = rats; cited from earlier work

CN[C@H](CC(C)C)C(=O)N[C@H]1C(=O)N[C@@H](CC(N)=O)C(=O)N[C@H]2C(=O)N[C@H]3C(=O)N[C@H](C(=O)N[C@H](C(=O)O)c4cc(O)cc(O)c4-c4cc3ccc4O)[C@H](O)c3ccc(c(Cl)c3)Oc3cc2cc(c3O[C@@H]2O[C@H](CO)[C@@H](O)[C@H](O)[C@H]2O[C@H]2C[C@](C)(N)[C@H](O)[C@H](C)O2)Oc2ccc(cc2Cl)[C@H]1O [VCM, Vancomycin]
AUC, ISF ([1]; ISF by ultrafiltration probe): 75300 ± 7700 ng·h/mL
Tmax (average), ISF ([1]; ISF by ultrafiltration probe): 39.6 min
AUC, blood ([1]; blood): 89800 ± 15700 ng·h/mL
Cmax in the blood ([1]; blood): 80.2 ± 18.5 µg/mL
Mean concentration of VCM in plasma compared with ISF, early phase ([2]; 30 min after administration): higher than that in ISF
Concentration of VCM in ISF compared with plasma, after 30 min ([2]; after 30 min): higher than that in plasma

erythropoietin [EPO]
Bioavailability (BA) from the DMNs [3]: 82.1-99.4%

insulin
Physiological availability (PA) [4]: 91.3-97.7%

low-molecular-weight heparin [LMWH]
Physiological availability (PA) [4]: 81.5-102.3%

recombinant human growth hormone [rhGH]
Bioavailability (BA) from the DMNs [5]: 87.5%
